Reference: ChEMBL document CHEMBL1667754, “Synthesis and biological activity of pyrazolothienotetrahydroisoquinoline and [1,2,4]triazolo[3,4-a]thienotetrahydroisoquinoline derivatives” (2011)

Key:
[1] = tested on: Scopulariopsis brevicaulis; assay: Antifungal activity against Scopulariopsis brevicaulis at 2% by disc diffusion assay
[2] = tested on: Micrococcus luteus; assay: Antibacterial activity against Micrococcus luteus at 50 uL/well by well diffusion assay; type: functional
Summary of the method: (§1)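 Bauer-type diffusion assay. Test compounds were at 2% in DMSO. The read-out was the diameter (mm) of the inhibition zone, with chloramphenicol as the reference agent.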

[3] = tested on: Serratia marcescens; assay: Antibacterial activity against Serratia marcescens at 200 ug/disc by disc diffusion assay
[4] = tested on: Fusarium oxysporum; assay: Antifungal activity against Fusarium oxysporum at 2% by disc diffusion assay
[5] = tested on: Aspergillus flavus; assay: Antifungal activity against Aspergillus flavus at 2% by disc diffusion assay
[6] = tested on: Trichophyton rubrum; assay: Antifungal activity against Trichophyton rubrum at 50 uL/well by well diffusion assay; type: functional
Summary of the method: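 Agar discs (10 mm) carrying spores and hyphae were shaken in sterile distilled water. 1 mL of the spore suspension was plated and mixed with 15 mL molten SDA, then left to set. Compounds were at 2% in DMSO, applied per Bauer's diffusion method. The read-out was the inhibition zone (mm).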

[7] = tested on: Candida albicans; assay: Antifungal activity against Candida albicans at 200 ug/disc by disc diffusion assay
[8] = tested on: Staphylococcus aureus; assay: Antibacterial activity against Staphylococcus aureus at 200 ug/disc by disc diffusion assay
[9] = tested on: Escherichia coli; assay: Antibacterial activity against Escherichia coli at 50 uL/well by well diffusion assay; type: functional
Summary of the method: as §1

[10] = tested on: Pseudomonas aeruginosa; assay: Antibacterial activity against Pseudomonas aeruginosa at 200 ug/disc by disc diffusion assay
[11] = tested on: Bacillus cereus; assay: Antibacterial activity against Bacillus cereus at 200 ug/disc by disc diffusion assay
[12] = tested on: Aspergillus niger; assay: Antifungal activity against Aspergillus niger at 2% by disc diffusion assay
[13] = tested on: Geotrichum candidum; assay: Antifungal activity against Geotrichum candidum at 2% by disc diffusion assay

Compound | diameter of the inhibition zone (DIZ) [1] [mm] | diameter of the inhibition zone (DIZ) [2] [mm] | diameter of the inhibition zone (DIZ) [3] [mm] | diameter of the inhibition zone (DIZ) [4] [mm] | diameter of the inhibition zone (DIZ) [5] [mm] | diameter of the inhibition zone (DIZ) [6] [mm] | diameter of the inhibition zone (DIZ) [7] [mm] | diameter of the inhibition zone (DIZ) [8] [mm] | diameter of the inhibition zone (DIZ) [9] [mm] | diameter of the inhibition zone (DIZ) [10] [mm] | diameter of the inhibition zone (DIZ) [11] [mm] | diameter of the inhibition zone (DIZ) [12] [mm] | diameter of the inhibition zone (DIZ) [13] [mm]
Cc1cc(C)n(-c2[nH]c(=S)c(C#N)c3c2CCCC3)n1 | 0 | 0 | 0 | 0 | 0 | 0 | 0 | 8 | 0 | 0 | 16 | 0 | 0
N#Cc1c2c(c(-n3[nH]c(=O)cc3N)[nH]c1=S)CCCC2 | 0 | 10 | 0 | 0 | 0 | 0 | 0 | 0 | 0 | 0 | 9 | 0 | 8
N#Cc1c2c(c(N3N=C(c4ccccc4)CC3=O)[nH]c1=S)CCCC2 | 0 | 0 | 0 | 0 | 0 | 14 | 0 | 0 | 13 | 0 | 0 | 0 | 0
N#CCSc1c(C#N)c2c(c3nncn13)CCCC2 | 0 | 11 | 12 | 0 | 0 | 0 | 0 | 10 | 8 | 0 | 12 | 0 | 0
N#Cc1sc2c(c1N)c1c(c3nncn32)CCCC1 | 0 | 0 | 11 | 0 | 0 | 0 | 0 | 9 | 0 | 0 | 11 | 0 | 0
CCOC(=O)CSc1c(C#N)c2c(c3nncn13)CCCC2 | 0 | 10 | 0 | 0 | 0 | 0 | 0 | 0 | 0 | 0 | 11 | 0 | 0
CCOC(=O)c1sc2c(c1N)c1c(c3nncn32)CCCC1 | 0 | 0 | 10 | 0 | 8 | 0 | 10 | 10 | 11 | 0 | 8 | 0 | 0
N#Cc1c2c(c3nncn3c1SCC(N)=O)CCCC2 | 0 | 0 | 0 | 0 | 0 | 0 | 0 | 8 | 12 | 0 | 13 | 0 | 0
